Experimental data published in ChEMBL document CHEMBL1128681, “Studies on the monoamine oxidase (MAO)-catalyzed oxidation of phenyl-substituted 1-methyl-4-phenoxy-1,2,3,6-tetrahydropyridine derivatives: factors contributing to MAO-A and MAO-B selectivity” (J Med Chem, 1995).

Assay: Selectivity coefficient as ratio of Kcat/Km for MAO-A and Kcat/Km for MAO-B
Outline: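 Selectivity coefficient: MAO-A kcat/KM divided by MAO-B kcat/KM. Each value came from spectrophotometric initial-rate kinetics at 100–2000 μM substrate in 100 mM sodium phosphate pH 7.4, with 0.16 μM MAO-A or 0.08 μM MAO-B, and double-reciprocal plot analysis.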

Selectivity coefficient	SMILES
1.4	Cc1ccccc1OC1=CCN(C)CC1
2.08	COc1ccc(OC2=CCN(C)CC2)cc1
1.01	COc1ccccc1OC1=CCN(C)CC1
0.08	CN1CC=C(Cc2ccccc2)CC1
2.53	CN1CC=C(Oc2ccc([N+](=O)[O-])cc2)CC1
2.15	CN1CC=C(Oc2ccc(Cl)cc2)CC1
4.71	CN1CC=C(Oc2ccc(-c3ccccc3)cc2)CC1
1.7	CN1CC=C(Oc2ccccc2[N+](=O)[O-])CC1
8.74	CN1CC=C(Oc2cccc(-c3ccccc3)c2)CC1
5.99	CN1CC=C(Oc2cccc(Cl)c2)CC1
0.57	CN1CC=C(Oc2ccccc2)CC1
4.35	CN1CC=C(Oc2ccccc2-c2ccccc2)CC1
3.88	COc1cccc(OC2=CCN(C)CC2)c1
1.16	Cc1cccc(OC2=CCN(C)CC2)c1
1.21	CN1CC=C(Oc2cccc([N+](=O)[O-])c2)CC1
0.3	Cc1ccc(OC2=CCN(C)CC2)cc1
2.99	CN1CC=C(Oc2ccccc2Cl)CC1

SMILES	Selectivity coefficient
CN1CC=C(c2ccccc2)CC1	0.03
